Molecules are shown by their SMILES. Values after ≈ are worked out from the molar mass of the structure shown. Where only a bound is given, the exact number is not on record here.

The record followed here is ChEMBL document CHEMBL1208682, “New quinoline derivatives: synthesis and investigation of antibacterial and antituberculosis properties” (2010).

Type in all cases: functional
One experiment has as its system Staphylococcus aureus. In words: Antibacterial activity against Staphylococcus aureus ATCC 25923 after 3 to 4 days by serial plate dilution method. Particulars: for MIC: Staphylococcus aureus, ATCC 25923.
The test system of a further experiment is Escherichia coli. The experiment in a line: Antibacterial activity against Escherichia coli ATCC 25922 after 3 to 4 days by serial plate dilution method. Particulars: for MIC: Escherichia coli, ATCC 25922.
The next experiment deals with Pseudomonas aeruginosa. The experiment in a line: Antibacterial activity against Pseudomonas aeruginosa ATCC 27853 after 3 to 4 days by serial plate dilution method. Particulars: for MIC: Pseudomonas aeruginosa, ATCC 27853.
The subject of another experiment is Klebsiella pneumoniae. The experiment in a line: Antibacterial activity against recultured Klebsiella pneumoniae after 3 to 4 days by serial plate dilution method. The following applies: for MIC: Klebsiella pneumoniae.
Experiment [1] concerns Mycobacterium tuberculosis. The experiment in a line: Antituberculosis activity against Mycobacterium tuberculosis H37Rv ATCC 27294 after 7 days using resazurin dye by broth microdilution assay. Particulars: H37Rv ATCC 27294, 168 h. Summed up: (§1)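 M. tuberculosis H37Rv grown in Middlebrook 7H9 with 10% OADC and 0.5% glycerol, adjusted to McFarland 1.0. Compounds were dissolved in DMF as stocks and tested at final levels of 1.56, 3.12, 6.25, 12.5, 25 and 50 in 96-well REMA. Controls were DMF-only, growth, rifampicin and isoniazid. After 7 days at 37 °C, 0.01% resazurin was added for 24 h and the colour change read.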

For experiment [2], the system named is Mycobacterium tuberculosis. In words: Antituberculosis activity against Mycobacterium tuberculosis at MIC concentration after 7 days using resazurin dye by broth microdilution assay. In short, it runs like this:
as §1
In general terms: Alamar Blue is a resazurin reagent that responds to reducing activity.

Experiment [3] relates to Mycobacterium tuberculosis. In words: Antituberculosis activity against Mycobacterium tuberculosis. Summed up:
as §1

`FC(F)(F)c1cc(N/N=C/c2cccnc2)c2cccc(C(F)(F)F)c2n1`: the “diameter of the inhibition zone (DIZ)” value turned out to be 22 mm with Staphylococcus aureus, 24 mm in the experiment with Escherichia coli, 25 mm in the experiment on Pseudomonas aeruginosa and 20 mm in the experiment on Klebsiella pneumoniae. Further, the MIC with Staphylococcus aureus amounted to 6.25 µg/mL (≈ 16.3 µM); in the experiment on Escherichia coli, 6.25 µg/mL (≈ 16.3 µM); against Pseudomonas aeruginosa it was 6.25 µg/mL (≈ 16.3 µM); with Klebsiella pneumoniae, 6.25 µg/mL (≈ 16.3 µM); in experiment [1], 12.5 µM (≈ 4.8 µg/mL). In experiment [2], the “inhibition (INH)” value is given as under 90%.
`FC(F)(F)c1cc(N/N=C/C2CCCCC2)c2cccc(C(F)(F)F)c2n1`: the “diameter of the inhibition zone (DIZ)” value in the experiment with Staphylococcus aureus was 24 mm; with Escherichia coli, 25 mm; in the experiment with Pseudomonas aeruginosa, 23 mm; in the experiment on Klebsiella pneumoniae, 19 mm. Moreover, the minimal inhibitory concentration (MIC) against Staphylococcus aureus was 6.25 µg/mL (≈ 16.1 µM); with Escherichia coli, 6.25 µg/mL (≈ 16.1 µM); against Pseudomonas aeruginosa it was 6.25 µg/mL (≈ 16.1 µM); against Klebsiella pneumoniae, 6.25 µg/mL (≈ 16.1 µM); in experiment [1], 6.25 µM (≈ 2.43 µg/mL). Also, the “inhibition (INH)” value in experiment [2] is reported as 95%.
As for `FC(F)(F)Oc1cccc(/C=N/Nc2cc(C(F)(F)F)nc3c(C(F)(F)F)cccc23)c1`, the “diameter of the inhibition zone (DIZ)” value in the experiment with Staphylococcus aureus is on record as 21 mm; with Escherichia coli, 24 mm; in the experiment on Pseudomonas aeruginosa, 26 mm; with Klebsiella pneumoniae, 20 mm. Also, the MIC against Staphylococcus aureus is 6.25 µg/mL (≈ 13.4 µM); against Escherichia coli, 6.25 µg/mL (≈ 13.4 µM); in the experiment on Pseudomonas aeruginosa, 6.25 µg/mL (≈ 13.4 µM); against Klebsiella pneumoniae, 6.25 µg/mL (≈ 13.4 µM); in experiment [1] it was 12.5 µM (≈ 5.84 µg/mL). Besides, the “inhibition (INH)” value in experiment [2] is recorded as under 90%.
As to `CCCCCCC/C=N/Nc1cc(C(F)(F)F)nc2c(C(F)(F)F)cccc12`, the “diameter of the inhibition zone (DIZ)” value with Staphylococcus aureus is 12 mm; with Escherichia coli it was 24 mm; with Pseudomonas aeruginosa, 14 mm; with Klebsiella pneumoniae it was 12 mm. Moreover, the MIC was found to be 12.5 µg/mL (≈ 30.8 µM) against Staphylococcus aureus; 6.25 µg/mL (≈ 15.4 µM) with Escherichia coli; 12.5 µg/mL (≈ 30.8 µM) against Pseudomonas aeruginosa; 12.5 µg/mL (≈ 30.8 µM) with Klebsiella pneumoniae; 6.25 µM (≈ 2.53 µg/mL) in experiment [1]. The “inhibition (INH)” value in experiment [2] was found to be 95%.
On to `FC(F)(F)c1cc(N/N=C/c2c[nH]cn2)c2cccc(C(F)(F)F)c2n1`, for which the “diameter of the inhibition zone (DIZ)” value turned out to be 24 mm in the experiment on Staphylococcus aureus, 25 mm in the experiment with Escherichia coli, 23 mm in the experiment with Pseudomonas aeruginosa and 18 mm in the experiment on Klebsiella pneumoniae. Moreover, the MIC against Staphylococcus aureus is 6.25 µg/mL (≈ 16.7 µM); in the experiment on Escherichia coli, 6.25 µg/mL (≈ 16.7 µM); against Pseudomonas aeruginosa, 6.25 µg/mL (≈ 16.7 µM); against Klebsiella pneumoniae, 6.25 µg/mL (≈ 16.7 µM); in experiment [1], 3.12 µM (≈ 1.16 µg/mL). The “inhibition (INH)” value in experiment [2] is on record as 99%.
For the compound `Cn1cc(Cl)c(/C=N/Nc2cc(C(F)(F)F)nc3c(C(F)(F)F)cccc23)n1`, the “diameter of the inhibition zone (DIZ)” value in the experiment with Staphylococcus aureus is 22 mm; in the experiment on Escherichia coli, 24 mm; with Pseudomonas aeruginosa it was 28 mm; with Klebsiella pneumoniae, 18 mm. In addition, the MIC was 6.25 µg/mL (≈ 14.8 µM) with Staphylococcus aureus; 6.25 µg/mL (≈ 14.8 µM) in the experiment on Escherichia coli; 6.25 µg/mL (≈ 14.8 µM) with Pseudomonas aeruginosa; 6.25 µg/mL (≈ 14.8 µM) against Klebsiella pneumoniae; 6.25 µM (≈ 2.64 µg/mL) in experiment [1]. Further, the “inhibition (INH)” value in experiment [2] was 95%.
Turning to `Cn1cccc1/C=N/Nc1cc(C(F)(F)F)nc2c(C(F)(F)F)cccc12`, the “diameter of the inhibition zone (DIZ)” value in the experiment on Staphylococcus aureus worked out at 22 mm; in the experiment on Escherichia coli, 20 mm; in the experiment with Pseudomonas aeruginosa, 24 mm; in the experiment on Klebsiella pneumoniae it was 21 mm. In addition, the MIC with Staphylococcus aureus was 6.25 µg/mL (≈ 16.2 µM); against Escherichia coli, 6.25 µg/mL (≈ 16.2 µM); in the experiment on Pseudomonas aeruginosa it was 6.25 µg/mL (≈ 16.2 µM); against Klebsiella pneumoniae, 6.25 µg/mL (≈ 16.2 µM); in experiment [1], 12.5 µM (≈ 4.83 µg/mL). Besides, the “inhibition (INH)” value in experiment [2] is under 90%.
Turning to `FC(F)(F)c1cc(N/N=C/c2ccc3nonc3c2)c2cccc(C(F)(F)F)c2n1`, the “diameter of the inhibition zone (DIZ)” value was found to be 18 mm in the experiment on Staphylococcus aureus, 22 mm in the experiment on Escherichia coli, 24 mm in the experiment with Pseudomonas aeruginosa and 20 mm with Klebsiella pneumoniae. The MIC in the experiment on Staphylococcus aureus turned out to be 6.25 µg/mL (≈ 14.7 µM); against Escherichia coli it was 6.25 µg/mL (≈ 14.7 µM); in the experiment on Pseudomonas aeruginosa, 6.25 µg/mL (≈ 14.7 µM); with Klebsiella pneumoniae, 6.25 µg/mL (≈ 14.7 µM); in experiment [1] it was 12.5 µM (≈ 5.32 µg/mL). Besides, the “inhibition (INH)” value in experiment [2] was under 90%.
`Cn1nnc2cc(/C=N/Nc3cc(C(F)(F)F)nc4c(C(F)(F)F)cccc34)ccc21`: the “diameter of the inhibition zone (DIZ)” value is 22 mm in the experiment on Staphylococcus aureus, 20 mm in the experiment with Escherichia coli, 24 mm in the experiment on Pseudomonas aeruginosa and 21 mm with Klebsiella pneumoniae. Also, the MIC in the experiment with Staphylococcus aureus is 6.25 µg/mL (≈ 14.3 µM); against Escherichia coli it was 6.25 µg/mL (≈ 14.3 µM); against Pseudomonas aeruginosa, 6.25 µg/mL (≈ 14.3 µM); against Klebsiella pneumoniae, 6.25 µg/mL (≈ 14.3 µM); in experiment [1], 12.5 µM (≈ 5.48 µg/mL). In experiment [2], the “inhibition (INH)” value is on record as under 90%.
Turning to `Cc1cccc2c(/C=N/Nc3cc(C(F)(F)F)nc4c(C(F)(F)F)cccc34)c[nH]c12`, the “diameter of the inhibition zone (DIZ)” value is 24 mm in the experiment with Staphylococcus aureus, 27 mm with Escherichia coli, 24 mm in the experiment with Pseudomonas aeruginosa and 19 mm in the experiment on Klebsiella pneumoniae. Further, the MIC against Staphylococcus aureus came to 6.25 µg/mL (≈ 14.3 µM); in the experiment on Escherichia coli, 6.25 µg/mL (≈ 14.3 µM); in the experiment with Pseudomonas aeruginosa, 6.25 µg/mL (≈ 14.3 µM); with Klebsiella pneumoniae, 6.25 µg/mL (≈ 14.3 µM); in experiment [1] it was 6.25 µM (≈ 2.73 µg/mL). The “inhibition (INH)” value in experiment [2] worked out at 95%.
With `Cc1nc[nH]c1/C=N/Nc1cc(C(F)(F)F)nc2c(C(F)(F)F)cccc12`, the “diameter of the inhibition zone (DIZ)” value turned out to be 24 mm in the experiment on Staphylococcus aureus, 26 mm in the experiment on Escherichia coli, 25 mm in the experiment on Pseudomonas aeruginosa and 22 mm in the experiment on Klebsiella pneumoniae. In addition, the MIC came to 6.25 µg/mL (≈ 16.1 µM) against Staphylococcus aureus; 6.25 µg/mL (≈ 16.1 µM) against Escherichia coli; 6.25 µg/mL (≈ 16.1 µM) in the experiment with Pseudomonas aeruginosa; 6.25 µg/mL (≈ 16.1 µM) against Klebsiella pneumoniae; 3.12 µM (≈ 1.21 µg/mL) in experiment [1]. Also, the “inhibition (INH)” value in experiment [2] worked out at 99%.
Regarding `O=C(NNc1cc(C(F)(F)F)nc2c(C(F)(F)F)cccc12)Nc1ccc(F)cc1`, the “diameter of the inhibition zone (DIZ)” value is 10 mm in the experiment on Staphylococcus aureus, 10 mm in the experiment on Escherichia coli, 14 mm with Pseudomonas aeruginosa and under 10 mm in the experiment on Klebsiella pneumoniae. Moreover, the MIC is 12.5 µg/mL (≈ 28.9 µM) in the experiment on Staphylococcus aureus; 12.5 µg/mL (≈ 28.9 µM) against Escherichia coli; 12.5 µg/mL (≈ 28.9 µM) in the experiment on Pseudomonas aeruginosa; 50 µg/mL (≈ 116 µM) against Klebsiella pneumoniae; 12.5 µM (≈ 5.4 µg/mL) in experiment [1]. The “inhibition (INH)” value in experiment [2] was under 90%.
As to `COc1ccccc1NC(=O)NNc1cc(C(F)(F)F)nc2c(C(F)(F)F)cccc12`, the “diameter of the inhibition zone (DIZ)” value in the experiment on Staphylococcus aureus is listed as 21 mm; in the experiment on Escherichia coli, 24 mm; in the experiment on Pseudomonas aeruginosa it was 22 mm; with Klebsiella pneumoniae, 18 mm. The minimal inhibitory concentration (MIC) with Staphylococcus aureus came to 6.25 µg/mL (≈ 14.1 µM); against Escherichia coli, 6.25 µg/mL (≈ 14.1 µM); against Pseudomonas aeruginosa, 6.25 µg/mL (≈ 14.1 µM); with Klebsiella pneumoniae, 6.25 µg/mL (≈ 14.1 µM); in experiment [1], 12.5 µM (≈ 5.55 µg/mL). Also, the “inhibition (INH)” value in experiment [2] is given as under 90%.
Regarding `Cc1cc(C)cc(NC(=O)NNc2cc(C(F)(F)F)nc3c(C(F)(F)F)cccc23)c1`, the “diameter of the inhibition zone (DIZ)” value came out at 23 mm in the experiment with Staphylococcus aureus, 20 mm in the experiment with Escherichia coli, 24 mm in the experiment with Pseudomonas aeruginosa and 22 mm in the experiment on Klebsiella pneumoniae. Moreover, the MIC with Staphylococcus aureus worked out at 6.25 µg/mL (≈ 14.1 µM); with Escherichia coli, 6.25 µg/mL (≈ 14.1 µM); against Pseudomonas aeruginosa, 6.25 µg/mL (≈ 14.1 µM); in the experiment on Klebsiella pneumoniae, 6.25 µg/mL (≈ 14.1 µM); in experiment [1] it was 6.25 µM (≈ 2.76 µg/mL). The “inhibition (INH)” value in experiment [2] came to 95%.
With `OC(c1cc(C(F)(F)F)nc2c(C(F)(F)F)cccc12)C1CCCCN1` (stereo unspecified) [MEFLOQUINE], 25 µg/mL (≈ 66.1 µM) was the least that counted as inhibitory in experiment [3] (MIC).

The term MIC denotes the lowest concentration found to suppress growth.
